Experimental data reported in ChEMBL document CHEMBL2016466, “Design, synthesis, and biological evaluation of new diaminoquinazolines as β-catenin/Tcf4 pathway inhibitors” (J Med Chem, 2012).
pIC50: −log10 of the molar value.

Key:
HCT-116 [1] = assay: Growth inhibition of human HCT116 cells assessed as viable cells after 3 days using resazurin by […] assay; type: functional, cell-based; settings: HCT-116, 72 h
Procedure, shortened: (§1)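 Cells grown in RPMI 1640 + 10% FBS + penicillin/streptomycin, trypsinized and seeded at 2 × 10³ cells/well. Compound added 24 h later as a concentration curve starting at 10 μg/mL with nine further 2-fold dilutions. After 3 days of exposure, viability was read with CellTiter-Blue (resazurin to resorufin). IC50 is the average of three separate experiments.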

SW480 = assay: Growth inhibition of human SW480 cells assessed as viable cells after 3 days using resazurin by […] assay; type: functional, cell-based; settings: SW480, 72 h; procedure, shortened: as §1
TCF4/beta-catenin = TCF4/beta-catenin (Homo sapiens, UniProt P35222+Q9NQB0); assay: Inhibition of beta-catenin/TCF4 pathway expressed in HCT116 cells containing delta45S mutant after 24 hrs by luciferase reporter gene assay; type: cell-based; settings: hct-116
Procedure, shortened: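 HCT116 cells at 1 × 10⁴/well, cotransfected with 50 ng TOP-FLASH reporter (Tcf4 binding sites) and 50 ng pTK-β-gal as internal control. At 4 h post-transfection, fresh medium with compound at various concentrations was added. Firefly luciferase was read 24 h after compound addition, normalized to β-galactosidase and expressed as a percentage of control luciferase activity.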

[2] = Solubility of the compound in water; type: physicochemical; settings: buffer
[3] = Ratio of IC50 for human HCT116 cells to IC50 for […]/TCF4 pathway expressed in HCT116 cells; type: cell-based; settings: HCT-116
HCT-116 [4] = assay: Growth inhibition of human HCT116 cells assessed as clonogenic growth after 9 days using crystal violet staining; type: functional, cell-based; settings: HCT-116, 216 h
Procedure, shortened: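 HCT116 cells in RPMI 1640 + 10% FBS + penicillin/streptomycin, plated at 300 cells/well in six-well plates 8 h before treatment with or without inhibitor (highest final concentration 1.5 μM). Incubated 9 days, then fixed with 10% acetic acid in methanol, stained with 0.05% crystal violet and colonies counted. IC50 is the average of three separate experiments.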

Chain of TCF4/beta-catenin (P35222 2-781 limits assumed, stated change not applied): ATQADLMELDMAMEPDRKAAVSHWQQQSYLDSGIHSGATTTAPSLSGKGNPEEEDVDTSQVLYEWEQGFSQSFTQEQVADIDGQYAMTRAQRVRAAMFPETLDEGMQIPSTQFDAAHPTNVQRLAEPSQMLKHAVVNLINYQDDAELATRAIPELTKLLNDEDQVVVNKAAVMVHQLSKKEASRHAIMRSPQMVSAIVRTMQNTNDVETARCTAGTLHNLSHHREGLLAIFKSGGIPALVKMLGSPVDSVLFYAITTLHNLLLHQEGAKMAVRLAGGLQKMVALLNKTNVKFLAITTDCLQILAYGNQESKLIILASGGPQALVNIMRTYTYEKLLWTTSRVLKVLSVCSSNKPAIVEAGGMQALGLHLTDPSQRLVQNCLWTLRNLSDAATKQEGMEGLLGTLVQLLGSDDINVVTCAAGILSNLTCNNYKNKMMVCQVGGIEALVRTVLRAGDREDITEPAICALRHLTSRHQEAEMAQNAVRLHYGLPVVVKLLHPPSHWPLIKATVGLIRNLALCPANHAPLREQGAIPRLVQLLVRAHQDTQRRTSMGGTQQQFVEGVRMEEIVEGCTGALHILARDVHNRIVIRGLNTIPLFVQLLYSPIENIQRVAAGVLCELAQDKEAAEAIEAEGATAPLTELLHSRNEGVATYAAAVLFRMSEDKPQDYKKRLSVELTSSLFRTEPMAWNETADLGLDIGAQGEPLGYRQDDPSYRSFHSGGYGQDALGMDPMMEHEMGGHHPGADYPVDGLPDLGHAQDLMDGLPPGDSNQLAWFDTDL
Chain of TCF4/beta-catenin (Q9NQB0 whole entry, stated change not applied): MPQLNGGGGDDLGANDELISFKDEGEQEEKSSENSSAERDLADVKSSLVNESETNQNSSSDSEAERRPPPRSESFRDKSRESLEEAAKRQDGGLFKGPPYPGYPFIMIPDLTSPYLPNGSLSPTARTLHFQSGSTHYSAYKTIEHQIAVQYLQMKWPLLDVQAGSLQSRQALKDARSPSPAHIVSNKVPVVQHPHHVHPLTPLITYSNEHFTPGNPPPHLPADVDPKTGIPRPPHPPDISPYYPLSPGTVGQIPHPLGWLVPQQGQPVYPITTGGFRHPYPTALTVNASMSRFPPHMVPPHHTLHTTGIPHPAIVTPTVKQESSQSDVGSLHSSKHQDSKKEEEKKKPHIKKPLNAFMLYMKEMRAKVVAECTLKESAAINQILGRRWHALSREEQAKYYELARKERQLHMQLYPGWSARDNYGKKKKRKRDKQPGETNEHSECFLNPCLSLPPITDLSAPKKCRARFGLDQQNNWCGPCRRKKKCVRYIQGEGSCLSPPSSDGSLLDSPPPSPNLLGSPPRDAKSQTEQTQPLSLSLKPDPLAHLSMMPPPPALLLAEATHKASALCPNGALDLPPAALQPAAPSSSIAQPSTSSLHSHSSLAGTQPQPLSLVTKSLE

| pIC50 (HCT-116 [1]) | pIC50 (SW480) | pIC50 (TCF4/beta-catenin) | solubility [2] | pIC50 (HCT-116 [4]) | SMILES | Ratio IC50 [3] |
| --- | --- | --- | --- | --- | --- | --- |
| < 4.70 | < 4.70 |  |  |  | CCCNc1nc2ccccc2c(NCc2ccc(NC(=O)c3ccc(F)cc3)cc2)c1C#N |  |
| < 4.70 | < 4.70 |  |  |  | Cc1ccc(S(=O)(=O)Nc2ccc(CNc3nc(N4CCN(C)CC4)nc4ccccc34)cc2)cc1 |  |
| 5.82 | 5.68 | 5.60 |  |  | CCCNc1nc(NCc2ccc(C(=O)Nc3ccc(Cl)nc3)cc2)c2cc(C)ccc2n1 |  |
| 5.92 | 5.89 | 5.52 |  |  | CNc1nc(NCc2ccc(C(=O)NC3CCN(Cc4ccc(F)cc4)CC3)cc2)c2cc(C)ccc2n1 |  |
| < 4.70 | < 4.70 |  |  |  | CCNc1ncc(C)c(NCc2ccc(NC(=O)c3ccc(F)cc3)cc2)n1 |  |
| 5.00 | 4.85 |  |  |  | CN(C)CCCNc1nc(NCc2ccc(NC(=O)c3ccc(F)cc3)cc2)c2ccccc2n1 |  |
| 5.80 | 5.96 | 5.52 |  |  | CCCNc1nc(NCc2ccc(C(=O)NC3CCN(Cc4ccc(F)cc4)CC3)cc2)c2cc(C)ccc2n1 |  |
| 5.89 | 5.62 | 5.52 |  |  | Cc1ccc2nc(N(C)C)nc(NCc3ccc(C(=O)N[C@H]4C[C@@H]4c4ccccc4)cc3)c2c1 (relative stereo) |  |
| 5.70 | 5.64 |  |  |  | CNc1nc(NCc2ccc(NC(=O)c3ccc(F)cc3)cc2Cl)c2ccccc2n1 |  |
| 5.92 | 5.89 |  | soluble |  | CCCNc1nc(NCc2ccc(C(=O)Nc3ccc(F)cc3)cc2)c2cc(C)ccc2n1 |  |
| 5.80 | 5.70 | 5.46 |  |  | CNc1nc(NCc2ccc(NC(=O)c3ccc(F)cc3)cc2)c2ccccc2n1 | 2 |
| 5.25 | 5.25 |  |  |  | Cc1ccc2nc(N(C)C)nc(NCc3ccc(C(=O)N4CCC(C(=O)NCc5ccc(F)cc5)CC4)cc3)c2c1 |  |
| 5.82 | 5.80 | 5.52 |  | 6.16 | CCCNc1nc(NCc2ccc(C(=O)Nc3ccc(F)cc3)cc2)c2ccccc2n1 |  |
| 6.10 | 5.96 | 5.60 |  | 6.50 | Cc1ccc2nc(N(C)C)nc(NCc3ccc(C(=O)NC4CCN(Cc5ccc(F)cc5)CC4)cc3)c2c1 |  |
| 5.31 | 5.39 |  |  |  | O=S(=O)(Nc1ccc(CNc2nc(NC3CC3)nc3ccccc23)cc1)c1ccc(F)cc1 |  |
| 6.05 | 5.96 | 5.70 |  | 6.53 | Cc1ccc2nc(N(C)C)nc(NCc3ccc(C(=O)NCc4ccc(F)cc4)cc3)c2c1 |  |
| < 4.70 | < 4.70 |  |  |  | CN1CCN(c2nc(NCc3ccc(NC(=O)c4ccncc4)cc3)c3ccccc3n2)CC1 |  |
| 4.96 | 4.89 |  |  |  | Cc1ccc(S(=O)(=O)Nc2ccc(CNc3nc(N(C)C)nc4ccccc34)cc2)cc1 |  |
| 5.74 | 5.60 |  |  |  | CN1CCN(c2nc(NCc3ccc(NC(=O)c4ccc(F)cc4)cc3)c3ccccc3n2)CC1 |  |
| 5.72 | 5.59 | 5.52 |  |  | CN(C)c1nc(NCc2ccc(C(=O)Nc3ccc(F)cc3)cc2)c2ccccc2n1 |  |
| < 4.70 | < 4.70 |  |  |  | CNc1nc2ccccc2c(NCc2ccc(NC(=O)c3ccc(F)cc3)cc2)c1C#N |  |
| < 4.70 | < 4.70 |  |  |  | CNc1nc(NCc2ccc(NC(=O)c3ccncc3)cc2)c2ccccc2n1 |  |
| 6.22 | 5.85 | 5.82 |  | 6.58 | Cc1ccc2nc(N(C)C)nc(NCc3ccc(C(=O)NCCc4ccc(F)cc4)cc3)c2c1 |  |
| 5.26 | 5.24 |  |  |  | CCCNc1nc(NCc2ccc(C(=O)N3CCC(C(=O)NCc4ccc(F)cc4)CC3)cc2)c2ccccc2n1 |  |
| 5.24 | 5.31 |  |  |  | CNc1nc(NCc2ccc(NS(=O)(=O)c3ccc(C)cc3)cc2)c2ccccc2n1 |  |
| 5.54 | 5.85 |  |  |  | Cc1ccc2nc(N3CCNC(C)C3)nc(NCc3ccc(C(=O)NCc4ccc(F)cc4)cc3)c2c1 (racemic) |  |
| < 4.70 | < 4.70 |  |  |  | CNc1ncc(Br)c(NCc2ccc(NC(=O)c3ccc(F)cc3)cc2)n1 |  |

| pIC50 (HCT-116 [1]) | pIC50 (SW480) | pIC50 (TCF4/beta-catenin) | solubility [2] | pIC50 (HCT-116 [4]) | SMILES | Ratio IC50 [3] |
| --- | --- | --- | --- | --- | --- | --- |
| 5.80 | 5.80 | 5.70 |  |  | CCCNc1nc(NCc2ccc(C(=O)NCCc3ccc(F)cc3)cc2)c2cc(C)ccc2n1 |  |
| 5.55 | 5.49 | < 5.30 |  |  | CC1CN(c2nc(NCc3ccc(C(=O)Nc4ccc(F)cc4)cc3)c3ccccc3n2)CCN1 (racemic) |  |
| 5.54 | 5.39 |  |  |  | CNc1nc(NCc2ccc(C(=O)Nc3ccc(F)cc3)cc2)c2ccccc2n1 |  |
| 5.70 | 6.00 | < 5.30 |  |  | Cc1ccc2nc(N3CCNC(C)C3)nc(NCc3ccc(C(=O)NC4CCN(Cc5ccc(F)cc5)CC4)cc3)c2c1 (racemic) |  |
| 4.89 | 5.00 |  |  |  | C=CCNc1nc(NCc2ccc(C(=O)Nc3ccc(F)cc3)cc2)c2cc(C)ccc2n1 |  |
| < 4.70 | < 4.70 |  |  |  | CN(C)CCCNc1nc(NCc2ccc(NC(=O)c3ccc(CN4CCN(C)CC4)cc3)cc2)c2ccccc2n1 |  |
| 5.96 | 5.82 | 6.00 |  |  | CNc1nc(NCc2ccc(C(=O)NCCc3ccc(F)cc3)cc2)c2cc(C)ccc2n1 |  |
| 5.85 | 6.00 | 5.82 |  | 6.42 | CCCCNc1nc(NCc2ccc(C(=O)Nc3ccc(F)cc3)cc2)c2ccccc2n1 |  |
| 4.82 | 4.96 |  |  |  | CN(C)c1nc(NCc2ccc(NC(=O)c3ccncc3)cc2)c2ccccc2n1 |  |
| 5.77 | 5.70 | 5.60 |  |  | CCCNc1nc(NCc2ccc(NC(=O)c3ccc(F)cc3)cc2)c2ccccc2n1 | 2 |
| 4.85 | 4.96 |  |  |  | C=CCNc1nc(NCc2ccc(C(=O)Nc3ccc(F)cc3)cc2)c2ccccc2n1 |  |
| 5.57 | 5.59 |  |  |  | O=C(Nc1ccc(F)cc1)c1ccc(CNc2nc(NC3CC3)nc3ccccc23)cc1 |  |
| 5.28 | 5.32 |  |  |  | CNc1nc(NCc2ccc(NS(=O)(=O)c3ccc(F)cc3)cc2)c2ccccc2n1 |  |
| 5.77 | 5.74 | 5.46 |  |  | CCNc1nc(NCc2ccc(C(=O)N[C@H]3C[C@@H]3c3ccccc3)cc2)c2cc(C)ccc2n1 (relative stereo) |  |
| 5.24 | 5.26 |  |  |  | CN(C)c1nc(NCc2ccc(C(=O)N3CCC(C(=O)NCc4ccc(F)cc4)CC3)cc2)c2ccccc2n1 |  |
| 5.72 | 5.60 | 5.46 |  |  | CCNc1nc(NCc2ccc(C(=O)Nc3ccc(F)cc3)cc2)c2ccccc2n1 |  |
| 5.36 | 5.66 |  |  |  | CCCNc1nc(NCc2ccc(C(=O)NCc3ccc(F)cc3)cc2)c2cc(C)ccc2n1 |  |
| 5.82 | 5.80 |  |  |  | CCNc1nc(NCc2ccc(NC(=O)c3ccc(F)cc3)cc2Cl)c2ccccc2n1 |  |
| 5.85 | 5.64 | 5.52 |  |  | CCNc1nc(NCc2ccc(NC(=O)c3ccc(F)cc3)cc2)c2ccccc2n1 | 2 |
| 5.34 | 5.28 |  |  |  | CCCNc1nc(NCc2ccc(C(=O)N3CCC(C(=O)NCc4ccc(F)cc4)CC3)cc2)c2cc(C)ccc2n1 |  |
| < 4.70 | < 4.70 |  |  |  | CNc1ncc(C)c(NCc2ccc(NC(=O)c3ccc(F)cc3)cc2)n1 |  |
| 5.89 | 5.66 |  |  |  | CN(C)c1nc(NCc2ccc(NC(=O)c3ccc(F)cc3)cc2)c2ccccc2n1 |  |
| 5.00 | 4.96 |  |  |  | CNc1nc(NCc2ccc(NC(=O)c3ccc(CN4CCN(C)CC4)cc3)cc2)c2ccccc2n1 |  |
| 5.16 | 5.28 |  |  |  | C=CCNc1nc(NCc2ccc(C(=O)NC3CCN(C(=O)c4ccc(F)cc4)CC3)cc2)c2cc(C)ccc2n1 |  |
| 5.17 | 5.26 |  |  |  | CCCNc1nc(NCc2ccc(C(=O)NC3CCN(C(=O)c4ccc(F)cc4)CC3)cc2)c2cc(C)ccc2n1 |  |
| 5.89 | 5.96 | 5.60 |  |  | Cc1ccc2nc(N(C)C)nc(NCc3ccc(C(=O)Nc4ccc(Cl)nc4)cc3)c2c1 |  |
